Efa HMGR inh: inhibitors of E. faecalis class II HMGR, primary screen, biochemical, Enterococcus faecalis | HMG-CoA reductase (Enterococcus faecalis, mvaE) | purified E. faecalis HMGR, NADPH absorbance 340 nm kinetic | inhibition, % at 10 µM | hit rate 0.41% among 190,000 | AID 1066, 2008;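 active = inhibition above a set limit, the median over all tested compounds plus 3 SD, cut at about 9.5% in these data; inconclusive = no clear call, values can overlap the other calls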;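 also: enzyme runs in reverse so mevalonate oxidation gives rising NADPH absorbance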
RanGTP-Impb inh: inhibitors of RanGTP-importin-beta interaction, primary screen, biochemical, FRET, CFP-Ran, YFP-importin-beta, homogeneous. cell-free CFP-Ran/YFP-importin-beta FRET ratio. inhibition, % (test concentration not listed). hit rate 1.1% among 300,000. AID 2216, 2009;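 active = more than half of the replicate wells show a fall in the fluorescence ratio signal beyond about 16%, limit read from the data, passing the limit was not always enough; inconclusive = exactly half of the replicate wells pass the set limit; inactive = fewer than half of replicates pass the limit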
PHOSPHO1 inh: PubChem AID 1565 | inhibition, % at 13.3 µM | hit rate 1.1% among 290,000 | recombinant PHOSPHO1, absorbance phosphatase assay | Phosphoethanolamine/phosphocholine phosphatase (Homo sapiens), Q8TCT1; in the data active = inhibition above about 60%
Runt-SMMHC FRET: inhibitors of RUNX1 Runt–CBFb-SMMHC binding, primary screen, biochemical, FRET, Cerulean-Runt, Venus-CBFb-SMMHC, uHTS; inhibition, % at 20 µM; Cerulean-Runt/Venus-CBFb-SMMHC FRET ratio 530/480, 1 h; Runt-related transcription factor 1 (Homo sapiens) + Core-binding factor subunit beta …; AID 1434, 2008; hit rate 0.74% among 220,000;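 active = mean inhibition across duplicate retests at 20 µM reaching about 50%, limit read from the data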;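 also: inhibitors lower the FRET ratio by blocking Runt binding to CBFb-SMMHC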
Runt-CBFb FRET: inhibitors of RUNX1 Runt–CBFb binding, primary screen, biochemical, FRET, Cerulean-Runt, Venus-CBFb, uHTS; Runt-related transcription factor 1 (Homo sapiens) + Core-binding factor subunit beta …; Cerulean-Runt/Venus-CBFb FRET ratio 530/480, 1 h; inhibition, % at 20 µM; hit rate 0.46% among 220,000;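 active = inhibition over about 50% at 20 µM in the single-dose screen, limit read from the data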
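test system = Cerulean-tagged RUNX1 Runt domain (FRET donor) fusion protein | reagent = Venus-CBFb binding partner, 100 nM | incubation = protein complex preformed 1 h, compound exposure 1 h, room temperature, dark | detection = FRET fluorescence | read-out basis = loss of energy transfer signal | controls = 5 µM unlabeled CBFb as full-inhibition high control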
Wee1 degr inh: Wee1 degradation inhibitors, primary screen, cell-based, HeLa, Wee1K328M-luciferase, luminescence; hit rate 1.2% among 220,000; HeLa Luc-Wee1K328M stability; 100% = proteasome inhibitor MG132 effect; Wee1-like protein kinase (Homo sapiens), P30291; reporter increase, % at 5 µM;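 active = activation above the mean of all tested compounds plus 3 SD, set per screening run, cut at about 8.8% in these data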;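 also: cells exposed to compound for 20 h before luminescence read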
Target sequence (P30291 whole entry K328M): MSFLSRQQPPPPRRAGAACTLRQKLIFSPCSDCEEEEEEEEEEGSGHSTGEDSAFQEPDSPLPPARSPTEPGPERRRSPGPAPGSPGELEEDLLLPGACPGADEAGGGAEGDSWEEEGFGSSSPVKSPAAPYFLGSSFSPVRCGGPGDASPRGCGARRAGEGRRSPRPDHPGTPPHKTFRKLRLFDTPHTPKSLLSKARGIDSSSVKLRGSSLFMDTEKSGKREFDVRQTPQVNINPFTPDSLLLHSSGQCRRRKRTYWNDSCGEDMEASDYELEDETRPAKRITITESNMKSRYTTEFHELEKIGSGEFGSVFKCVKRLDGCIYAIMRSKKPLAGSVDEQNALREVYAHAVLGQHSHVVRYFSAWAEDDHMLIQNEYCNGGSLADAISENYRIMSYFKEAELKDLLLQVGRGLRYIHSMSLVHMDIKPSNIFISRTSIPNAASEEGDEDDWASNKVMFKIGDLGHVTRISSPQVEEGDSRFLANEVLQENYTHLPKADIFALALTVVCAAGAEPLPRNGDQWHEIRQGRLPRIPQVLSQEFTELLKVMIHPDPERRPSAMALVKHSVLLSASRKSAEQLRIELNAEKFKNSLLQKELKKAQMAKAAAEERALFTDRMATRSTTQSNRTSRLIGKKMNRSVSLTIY
Hits are given with their value; – = inactive; ? = inconclusive; · = no result given; ! = a repeat was not active. Compounds with a hit are over-represented: about 3.4% of the library has one in this group of screens.

SMILES | Efa HMGR inh | RanGTP-Impb inh | PHOSPHO1 inh | Runt-SMMHC FRET | Runt-CBFb FRET | Wee1 degr inh
CCOc1ccc(CC(=O)Nc2sc(Cc3ccccc3)cc2C(N)=O)cc1OCC | – | – | 97.4 | – | – | –
N#Cc1c2c(c(NCc3cccnc3)n3c1nc1ccccc13)CCC2 | – | ? | – | · | – | –
CC1CCCC(C)N1C(=O)COC(=O)CNC(=O)c1ccc(Cl)cc1Cl (centres undefined) | · | – | · | · | · | ·
COCCn1c(-c2ccc(Cl)cc2)cnc1SCC(=O)NCc1cccs1 | – | · | 73.5 | – | – | –
C=CCCCCCCCCc1nc(=S)[nH][nH]1 | – | – | 60.1 | – | – | –
Cc1cc(C)cc(N(C(=O)CNS(=O)(=O)c2ccccc2)C(C(=O)NCc2ccccc2)c2ccc(C)o2)c1 (centres undefined) | – | – | – | – | – | 11
COc1ccc(CNc2oc(-c3cccc4ccccc34)nc2P(=O)(OC)OC)cc1 | – | – | – | – | – | 9.8
Cn1c(COc2ccccc2)nnc1SCCN1CCOCC1 | – | – | – | – | – | –
Cc1[nH][nH]c(=O)c1C(c1ccc(-c2cccc(Cl)c2)o1)c1c(C)[nH][nH]c1=O | · | – | – | – | – | –
c1ccc2c(c1)nnn2Cc1nnc2sc(-c3ccc4c(c3)OCCO4)nn12 | – | – | – | – | – | –
C=CCn1c(-c2cccc(Cl)c2)n[nH]c1=S | – | – | 97.5 | – | – | –
CCCCCCc1cc2cc(C(=O)Nc3cccc(OC)c3)c(=O)oc2cc1O | – | 156.2 | – | 63.1 | 143.1 | –
O=C(CN1CCN(C(=O)c2ccco2)CC1)N1CCc2[nH]c3ccccc3c2C1 | · | 29.3 | – | – | – | –
COc1ccccc1N(CC(=O)NCCc1ccccc1)C(=O)CCC(=O)Nc1ccccn1 | · | – | – | · | · | ·
O=C(CN1CCCCCC1)Nc1ccc(Br)cn1 | · | – | – | · | · | ·
COc1ccc(NC(=O)CN(c2ccccc2)S(=O)(=O)N(C)C)cc1Cl | – | – | – | – | – | –
O=C(NNC(=S)NCc1ccco1)c1ccc(Cl)s1 | – | – | 103 | – | – | –
COc1cc(-c2nn3c(COc4ccccc4)nnc3s2)cc(OC)c1OC | – | ? | 74 | – | – | –
COc1ccc(/C=C/C(=O)c2ccc(NC3=NCCCS3)cc2)cc1OC | 10 | – | – | – | – | –
CCc1nc(SCc2cccnc2)c(C#N)cc1C | – | – | – | – | – | –
c1ccc(-c2nc(N3CCCC3)nc3ccccc23)cc1 | – | 34 | – | – | – | –
CCCCCn1c(=N)c(S(=O)(=O)c2ccc(Br)cc2)cc2c(=O)n3cccc(C)c3nc21 | · | ? | – | · | · | ·
Cc1nn(Cc2ccccc2)c(Cl)c1C(=O)NCc1ccco1 | – | – | – | – | – | –
Oc1ccc(CNc2ccccc2)c2cccnc12 | – | – | – | – | · | –
Cc1ccc(S(=O)(=O)CNC(=S)c2ccc3ccccc3c2)cc1 | – | – | 85.8 | – | – | –
SMILES | Efa HMGR inh | RanGTP-Impb inh | PHOSPHO1 inh | Runt-SMMHC FRET | Runt-CBFb FRET | Wee1 degr inh
CCc1ccccc1NC(=O)COC(=O)C1C2CC3OC(=O)C1C3C2 (centres undefined) | · | – | – | · | · | ·
Cc1ccc(/C=C2/C(=O)N=C(N)N2C)s1 | – | – | – | – | – | –
COC(=O)C1=CN(C(C)C)C=C(C(=O)OC)C1c1cc2c(cc1Br)OCO2 | – | 30.2 | – | 118.5 | – | –
CC(O)C(=O)N/N=C/c1ccccc1C(=O)O (centres undefined) | 13.4 | – | – | – | – | –
CN(C)c1oc(-c2ccccc2)nc1C#N | – | – | – | – | – | –
COC(=O)c1ccc(CN2CCC(n3nccc3NC(=O)C3CCCC3)CC2)cc1 | · | – | 62.6 | · | · | ·
O=S(=O)(Cc1ccccc1Cl)NCCOc1ccccc1 | – | – | – | – | – | 9.0
Cc1cc(OCC(=O)NCCCN2CCOCC2)c2c(C)cc(=O)oc2c1 | · | – | – | · | · | ·
CCN(CC)C(=O)c1cnn(-c2ccccc2)c1NC(=O)c1ccco1 | – | – | – | – | – | –
CC1CN(c2cc(=O)n(-c3ccc(Cl)cc3)c(=O)[nH]2)CC(C)O1 (centres undefined) | – | · | – | – | – | –
COc1ccc(CCNC(=O)C2CCN(S(=O)(=O)c3ccc4c(c3)oc(=O)n4C)CC2)cc1OC | · | – | – | · | · | ·
Cc1ccccc1OCC(=O)Nc1c2c(nn1C(C)(C)C)CS(=O)(=O)C2 | · | – | – | · | · | ·
CCNc1nc2nc3ccc(C)cn3c(=O)c2cc1C(=O)NCC1CCCO1 (centres undefined) | – | 185 | – | 91 | – | –
CC(C)c1ccc(/C=C2\Oc3c(ccc(O)c3CN3CCN(C)CC3)C2=O)cc1 | – | · | – | 88 | – | –
CCOCCCNC(=O)/C(C#N)=C/c1ccc(-c2ccc(S(=O)(=O)N3CCOCC3)cc2)o1 | – | ? | – | – | – | –
CCc1ccc(NC(=O)COC(=O)c2ccc(Cl)c(S(=O)(=O)N3CCCCCC3)c2)cc1 | – | – | – | – | – | –
Cc1ccc(S(=O)(=O)N(C)C)cc1NC(=O)COC(=O)COc1ccc2c(c1)CCC2 | · | – | · | · | · | ·
CCOC(=O)/C(C(N)=NCC(C)C)=C(/O)c1ccccc1 | – | – | 61.1 | – | · | –
C=CCNC(=O)c1cc2c(=O)n3cc(C)ccc3nc2nc1NCC1CCCO1 (centres undefined) | – | 179 | – | 60 | – | –
Cc1nc2cc(Nc3ccncc3)ccc2s1 | – | – | – | – | – | –
Cc1ccccc1-n1c(=O)cc(N2CCCCCC2)[nH]c1=O | – | 145 | – | – | · | –
NS(=O)(=O)c1ccc(CCNC(=O)CCCn2ncn3c(cc4occc43)c2=O)cc1 | · | – | – | · | · | ·
NC(=O)COc1c(-c2ccc(Br)o2)oc2ccccc2c1=O | · | – | – | · | · | ·
CSC1=N/C(=C\c2ccc(C)o2)C(=O)S1 | – | – | 92 | – | – | –
CC(C)(C)C1=C(C#N)C(c2ccc3c(c2)OCO3)C(C#N)=C(N)O1 (centres undefined) | 11.4 | – | – | – | – | –
CC(=O)Nc1ccc2c(c1)OCCO2 | 16 | – | – | – | · | –
COc1cnn(-c2ccccc2)c(=O)c1SCc1ccc(Cl)c(Cl)c1 | – | – | 88 | – | – | –
Cc1ccc(-c2cc(C(F)(F)F)n3ncc(C(=O)N4CCN(C)CC4)c3n2)cc1 | – | · | – | – | – | 9.2
CC1CCCN(CCCNS(=O)(=O)c2ccc3c(c2)CCN3C(=O)C2CC2)C1 (centres undefined) | · | – | – | · | · | ·
COc1cccc(NC2=C(NCCO)C(=O)c3ccccc3C2=O)c1 | · | – | – | · | · | ·

From PubChem BioAssay
